Rows were chosen to be rich in hits. Some 1.5% of all compounds tested hit in one or more screens of this group.
C2C12 statin: suppression of simvastatin myotoxicity. actives 0.78% (n = 330,000). C2C12 myotubes + simvastatin, ATP luminescence, 48 h; scaled: DMSO 0, geranylgeraniol control 100. rescue of ATP level, % at 7.49 µM. AID 602340;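 active means mean ATP rescue above about 67%, or every replicate alone reaching that limit, limit read from the data, passing the limit was not always enough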;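 further: myotubes were challenged with 10 µM simvastatin during compound exposure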
Cneo AK release: causes C. neoformans cell lysis; adenylate kinase release luminescence, 4 h; normalised: neutral wells 0, clomiphene wells 100; lysis activity, % at 15 µM; actives 0.2% (n = 360,000); AID 651654;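 active means mean lysis activity across replicates of at least 80%, whatever share of replicates individually reach that level; inactive means mean lysis activity below 80%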
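Material – Cryptococcus neoformans yeast cells · Quantity – 5 × 10^6 yeast cells/mL · Buffer or medium – YPD medium · Compound – single dose · Timing – 4 h static compound exposure, 37 °C, read 1 h post-reagent · Signal – adenylate kinase release luminescence · Read-out basis – lysis from increased AK signal · Benchmarks – Clomiphene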
Mot1-301 SUMO: inhibitors of SUMOylation pathway: yeast Mot1-301 growth rescue | S. cerevisiae Mot1-301 growth rescue, ATP luminescence, 38.5C; percent above DMSO median, 100 means doubled | growth rescue, % at 18.8 µM | actives 1% (n = 320,000);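 active means every valid replicate shows activation above 250% relative to neutral control wells; inactive means the rest, any valid replicate at or below 250%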;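 further: OY570 slx delta 5 strain wells were the positive control but not used for scaling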
An asterisk follows results filed as active; i = inactive; · = not tested or not shown; + = active, no number.

SMILES	C2C12 statin	Cneo AK release	Mot1-301 SUMO
C[C@H]1CN([C@@H](C)CO)C(=O)c2cc(NS(=O)(=O)c3ccc(Cl)cc3)ccc2O[C@H]1CN(C)S(=O)(=O)c1ccc(F)cc1	40	-1	·
O=C(O)c1cccc(N2C(=O)C=CC2=O)c1	·	1	·
C[C@@H]1CCCCO[C@@H](CN(C)C(=O)Nc2ccc3c(c2)OCO3)[C@H](C)CN([C@H](C)CO)C(=O)c2cc(NC(=O)NC3CCCCC3)ccc2O1	·	-5	·
COCC(=O)Nc1nc(-c2ccc(C)cc2)c(C)s1	123*	-1	7
C[C@@H]1CN([C@H](C)CO)C(=O)c2cc(C#Cc3cccc(F)c3)cnc2O[C@H]1CN(C)C(=O)C1CCC1	-9	-3	·
NC1=NC(=Nc2ccccc2)c2ccccc21	134*	3	134
Oc1c(/C=N/c2ccccn2)sc2ccccc12	9	2	+
CC(C)NC(=O)c1cc2c(C(F)(F)F)nn(C)c2s1	·	5	32
Cc1csc(=O)n1CC(=O)Nc1nc2ccccc2s1	-13	0	321*
CCCN1C[C@@H](C)[C@@H](OC)CN(C)C(=O)c2ccc(NC(=O)Nc3ccccc3F)cc2OC[C@H]1C	-2	-3	·
COC(=O)C[C@H]1CC[C@H]2[C@@H](COC[C@H](O)CN2S(=O)(=O)c2ccc(F)cc2)O1	17	50	·
C[C@H](CO)N1C[C@H](C)[C@H](CN(C)C(=O)C2CCC2)Oc2cc(-c3ccc(F)cc3)ccc2S1(=O)=O	38	·	·
C[C@H](CO)N1C[C@H](C)[C@@H](CN(C)Cc2ccc(C(F)(F)F)cc2)Oc2ccc(NS(=O)(=O)c3ccc(Cl)cc3)cc2CC1=O	112*	-2	·
C[C@H]1CN([C@@H](C)CO)S(=O)(=O)c2ccc(C#Cc3ccccn3)cc2O[C@@H]1CN(C)Cc1ccccc1	-24	107*	·
COc1ccc(C(=O)Nc2cccc3nc(C)ccc23)cc1OC	28	4	549*
O=C(NCC[C@@H]1CC[C@@H](NC(=O)C2CC2)[C@@H](CO)O1)c1ccc(F)cc1	-5	0	·
O=C(c1ccccc1)C1CC=CCC1C(=O)c1ccccc1 (centres undefined)	-2	3	·
CO[C@@H]1CN(C)C(=O)c2cc(NC(=O)c3cnccn3)ccc2OC[C@@H](C)N(CCc2ccccc2)C[C@H]1C	-12	4	·
CC(C)C#Cc1ccc2c(c1)O[C@H](CN(C)C(=O)Cc1ccccn1)[C@H](C)CN([C@H](C)CO)S2(=O)=O	-48	101*	·
CN1C(=O)c2cc(NC(=O)c3ccc(F)cc3)ccc2OC[C@H]2O[C@@H](CC(=O)NCC3CCCCC3)CC[C@@H]21	20	0	·
C[C@@H]1CN([C@@H](C)CO)C(=O)c2cccc(NC(=O)Nc3ccccc3)c2O[C@H]1CN(C)S(=O)(=O)c1cn(C)cn1	·	97*	·
Cc1cc(C)nc(SCc2nnc(SCC(=O)Nc3nc(-c4ccccc4)cs3)n2C)n1	13	0	-4
O=Nc1c2cc3ccccc3[nH]c-2c2ccccc12	-19	·	·
O=C(Nc1ccc(S(=O)(=O)NC2=NCCCCC2)cc1)c1ccc([N+](=O)[O-])s1	86*	-4	118
C[C@H]1CCCCO[C@@H](CN(C)C(=O)NC2CCCCC2)[C@@H](C)CN([C@@H](C)CO)C(=O)c2cc(NS(=O)(=O)c3ccccc3)ccc2O1	·	2	·
SMILES	C2C12 statin	Cneo AK release	Mot1-301 SUMO
CCN1CCN(Cc2ccc(NC(=O)c3ccc(C)c(NC(=O)c4nccnc4N)c3)cc2C(F)(F)F)CC1	-15	6	10
C[C@@H]1CN([C@@H](C)CO)C(=O)Cc2cc(NC(=O)Nc3ccccc3)ccc2O[C@@H]1CN(C)C(=O)Nc1ccc2c(c1)OCO2	-7	-1	·
Cc1ccc(-c2cnc3c(c2)C(=O)N([C@@H](C)CO)C[C@@H](C)[C@H](CN(C)CC2CCCCC2)O3)cc1	-44	-2	·
O=C1NN=C(c2ccc(Cl)cc2)CC1c1cccc(Cl)c1 (centres undefined)	137*	6	0
COc1ccc(C(C(=O)NCc2ccccc2)N(Cc2ccco2)C(=O)c2cnccn2)cc1 (centres undefined)	·	·	-3
Cc1ccc(S(=O)(=O)N[C@@H]2C=C[C@H](CC(=O)NCCCN(C)C)O[C@@H]2CO)cc1	1	2	·
CO[C@@H]1CN(C)C(=O)c2cc(NC(=O)NC3CCCCC3)ccc2OC[C@H](C)NC[C@@H]1C	-7	-1	·
O=C1CCCC2=C1C(c1ccc(O)c(O)c1)Nc1ccc3ccccc3c12 (centres undefined)	·	4	-6
C[C@@H]1CN([C@@H](C)CO)C(=O)c2cc(-c3ccc(C#N)cc3)cnc2O[C@H]1CN(C)C(=O)CC1CC1	-2	1	·
Cc1ccc(NC(=O)CSCC(=O)Nc2ccc(N3CCOCC3)cc2N2CCOCC2)cc1	-4	-2	·
C[C@@H]1CN([C@@H](C)CO)S(=O)(=O)c2ccc(C3=CCCC3)cc2O[C@H]1CN(C)C(=O)Cc1ccncc1	-12	-2	·
CCC(=O)Nc1ccc2c(c1)C(=O)N(C)C[C@@H](OC)[C@@H](C)CN[C@H](C)CO2	-9	-4	·
Cc1ccc(S(=O)(=O)N(C)C[C@H]2OCCCC[C@H](C)Oc3ccc(NS(=O)(=O)c4ccc(F)cc4)cc3C(=O)N([C@H](C)CO)C[C@H]2C)cc1	17	2	·
C=CCn1c(=O)[nH]c(=O)c2c(N)c(C(=O)c3ccc(OC)cc3)sc21	135*	0	·
CC(C)NC(=O)Nc1ccc2c(c1)C(=O)N(C)[C@H]1CC[C@H](CC(=O)NC3CCCCC3)O[C@H]1CO2	8	-1	·
Fc1ccc(CSc2ncnc3nc[nH]c23)cc1	158*	0	-5
O=C(NC1CCN(Cc2ccccc2)CC1)C1COc2ccccc2O1 (centres undefined)	14	-6	273*
O=C(c1ccc(F)cc1)N1CCCCN2[C@H](CO)[C@H](c3ccc(-c4ccc(F)cc4)cc3)[C@H]2C1	·	4	·
CCn1c(SCC(=O)NC2CCCCC2)nnc1-c1cccs1	62	0	52
O=C(CCN1C(=O)/C(=C/c2ccccc2)SC1=S)Nc1ccccn1	93*	-1	11
CCOC(=O)C1=C(C)NC(=O)NC1C1CC=CCC1 (centres undefined)	17	-7	112
COc1ccc(-c2nc(CS(=O)(=O)CC(=O)NC3CCCCC3C)c(C)o2)cc1 (centres undefined)	·	·	-8
Cc1cc(NC(=O)CSc2ncccn2)no1	14	0	-7
N#CCc1ccc(Oc2ncccn2)cc1	-3	2	356*
COc1cc2oc3ccccc3c2cc1N(CC(=O)N(C)C)S(=O)(=O)c1ccc(C)cc1	-2	-4	0
CC(C)[C@H](N)C(=O)NC[C@H](CC(=O)NC[C@H]1CC[C@H](C(=O)O)CC1)c1ccc(Cl)cc1	4	2	16
COCCCn1cnc2c(c1=O)c1nc3ccccc3nc1n2-c1ccccc1	127*	-1	·
C[C@@H]1CN([C@@H](C)CO)C(=O)c2cc(C#CC3CC3)cnc2O[C@@H]1CN(C)C(=O)c1ccccc1	-7	14	·
O=C(C[C@H]1CC[C@@H]2[C@H](COC[C@@H](O)CN2C(=O)c2cnccn2)O1)NCc1ccc(Oc2ccccc2)cc1	-13	105*	·

Assay outcomes deposited in PubChem BioAssay by Broad Institute.
